Holding throughout (format): functional
For assay [1], the system named is Staphylococcus aureus. The experiment in a line: In vitro minimum inhibitory concentration required to produce antibacterial activity against Staphylococcus aureus 887MSSA. The gist of the method:
(§1)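 Two-fold agar dilution on Mueller-Hinton agar. Overnight broth cultures diluted in fresh broth to […]; 10⁴ CFU/spot applied by inoculating apparatus onto plates with graded drug concentrations. Incubated 18 h at 37 °C; MIC taken as the lowest concentration giving complete growth inhibition.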

Assay [2] relates to Staphylococcus aureus. The experiment in a line: In vitro minimum inhibitory concentration required to produce antibacterial activity against Staphylococcus aureus 743 MRSA. In short, it runs like this: as §1
For a further assay, the system named is Enterobacter cloacae. Briefly: In vitro minimum inhibitory concentration required to produce antibacterial activity against Enterobacter cloacae 908SSI. In short, it runs like this:
as §1

Assay [3] concerns Streptococcus pneumoniae. Briefly: Minimum inhibitory concentration for antibacterial activity against Streptococcus pneumoniae Q19 (pen s). The gist of the method: as §1
The test system of assay [4] is Streptococcus pneumoniae. The experiment in a line: In vitro minimum inhibitory concentration required to produce antibacterial activity against Streptococcus pneumoniae 1/37(pen r). In short, it runs like this:
as §1

In another assay the test system is Enterococcus faecalis. The experiment in a line: In vitro minimum inhibitory concentration required to produce antibacterial activity against Enterococcus faecalis ATCC 29212. In short, it runs like this: as §1
The next assay relates to Escherichia coli. The experiment in a line: In vitro minimum inhibitory concentration required to produce antibacterial activity against Escherichia coli 25922. In short, it runs like this: as §1
For another assay, the system named is Citrobacter freundii. Briefly: In vitro minimum inhibitory concentration required to produce antibacterial activity against Citrobacter freundii 902. In short, it runs like this:
as §1

The next assay concerns Pseudomonas aeruginosa. Briefly: In vitro minimum inhibitory concentration required to produce antibacterial activity against Pseudomonas aeruginosa ATCC 27853. In short, it runs like this:
as §1

This is an account of results in ChEMBL document CHEMBL1129566 (J Med Chem, 1996).

Usually MIC stands for the lowest concentration that inhibits growth of the organism.

Converted amounts (≈) assume the structure as drawn.

On to `C=CC1=C(C(=O)O)N2C(=O)[C@@H](NC(=O)/C(=N\O)c3csc(N)n3)[C@H]2SC1`, for which the minimum inhibitory concentration (MIC) against Staphylococcus aureus [1] was 0.5 µg/mL (≈ 1.26 µM); in the assay on Staphylococcus aureus [2] it was 16 µg/mL (≈ 40.5 µM); with Enterobacter cloacae, 16 µg/mL (≈ 40.5 µM); with Streptococcus pneumoniae [3], 0.25 µg/mL (≈ 0.632 µM); against Streptococcus pneumoniae [4] it was 4 µg/mL (≈ 10.1 µM); against Enterococcus faecalis, 16 µg/mL (≈ 40.5 µM). The minimal inhibitory concentration (MIC) was 0.25 µg/mL (≈ 0.632 µM) against Escherichia coli, 8 µg/mL (≈ 20.2 µM) in the assay on Citrobacter freundii and greater than 32 µg/mL in the assay with Pseudomonas aeruginosa.
With `Nc1nc(/C(=N/O)C(=O)N[C@@H]2C(=O)N3C(C(=O)O)=C(/C=C4\CCCN(c5ccccc5)C4=O)CS[C@H]23)cs1`, the minimal inhibitory concentration (MIC) against Staphylococcus aureus [1] worked out at 2 µg/mL (≈ 3.61 µM); against Staphylococcus aureus [2], 32 µg/mL (≈ 57.7 µM); in the assay on Enterobacter cloacae, 4 µg/mL (≈ 7.21 µM); with Streptococcus pneumoniae [3], 0.12 µg/mL (≈ 0.216 µM); against Streptococcus pneumoniae [4] it was 4 µg/mL (≈ 7.21 µM); in the assay with Enterococcus faecalis it was 8 µg/mL (≈ 14.4 µM). For the same molecule, the MIC against Escherichia coli was 1 µg/mL (≈ 1.8 µM); against Citrobacter freundii, 1 µg/mL (≈ 1.8 µM); in the assay with Pseudomonas aeruginosa, greater than 32 µg/mL.
With `Nc1nc(/C(=N/OC2CCCC2)C(=O)N[C@@H]2C(=O)N3C(C(=O)O)=C(/C=C4\CCN(CC(F)(F)F)C4=O)CS[C@H]23)cs1`, the minimal inhibitory concentration (MIC) against Staphylococcus aureus [1] is 4 µg/mL (≈ 6.51 µM); in the assay with Staphylococcus aureus [2], 8 µg/mL (≈ 13 µM); against Enterobacter cloacae it was 4 µg/mL (≈ 6.51 µM); in the assay with Streptococcus pneumoniae [3] it was no more than 0.06 µg/mL; with Streptococcus pneumoniae [4] it was 1 µg/mL (≈ 1.63 µM); against Enterococcus faecalis, 8 µg/mL (≈ 13 µM). Besides, the MIC against Escherichia coli is 2 µg/mL (≈ 3.25 µM); against Citrobacter freundii, 4 µg/mL (≈ 6.51 µM); against Pseudomonas aeruginosa, 8 µg/mL (≈ 13 µM).
Take `C#CCN1CC/C(=C\C2=C(C(=O)O)N3C(=O)[C@@H](NC(=O)/C(=N\O)c4csc(N)n4)[C@H]3SC2)C1=O`: the MIC was 1 µg/mL (≈ 1.99 µM) against Staphylococcus aureus [1]; 4 µg/mL (≈ 7.96 µM) in the assay with Staphylococcus aureus [2]; 1 µg/mL (≈ 1.99 µM) in the assay on Enterobacter cloacae; no more than 0.06 µg/mL in the assay on Streptococcus pneumoniae [3]; 2 µg/mL (≈ 3.98 µM) with Streptococcus pneumoniae [4]; 1 µg/mL (≈ 1.99 µM) against Enterococcus faecalis. Moreover, the MIC against Escherichia coli was no more than 0.06 µg/mL; in the assay with Citrobacter freundii it was 0.12 µg/mL (≈ 0.239 µM); against Pseudomonas aeruginosa, 8 µg/mL (≈ 15.9 µM).
Take `Nc1nc(/C(=N/O)C(=O)N[C@@H]2C(=O)N3C(C(=O)O)=C(/C=C4\CCN(c5cccc([N+](=O)[O-])c5)C4=O)CS[C@H]23)cs1`: the MIC was 0.5 µg/mL (≈ 0.854 µM) in the assay with Staphylococcus aureus [1]; 4 µg/mL (≈ 6.83 µM) in the assay on Staphylococcus aureus [2]; 0.25 µg/mL (≈ 0.427 µM) with Enterobacter cloacae; no more than 0.06 µg/mL against Streptococcus pneumoniae [3]; 2 µg/mL (≈ 3.42 µM) in the assay with Streptococcus pneumoniae [4]; 0.12 µg/mL (≈ 0.205 µM) in the assay on Enterococcus faecalis. For the same molecule, the values for the minimal inhibitory concentration (MIC) in the assay on Escherichia coli, against Citrobacter freundii and in the assay on Pseudomonas aeruginosa were 0.12 µg/mL (≈ 0.205 µM), 0.12 µg/mL (≈ 0.205 µM) and 16 µg/mL (≈ 27.3 µM), respectively.
For the molecule `Nc1nc(/C(=N/O)C(=O)N[C@@H]2C(=O)N3C(C(=O)O)=C(/C=C4\CCN(c5cccnc5)C4=O)CS[C@H]23)cs1`, the minimal inhibitory concentration (MIC) against Staphylococcus aureus [1] is 1 µg/mL (≈ 1.85 µM); with Staphylococcus aureus [2], 8 µg/mL (≈ 14.8 µM); with Enterobacter cloacae, no more than 0.12 µg/mL; against Streptococcus pneumoniae [3], 0.12 µg/mL (≈ 0.222 µM); with Streptococcus pneumoniae [4], 2 µg/mL (≈ 3.69 µM); in the assay on Enterococcus faecalis it was 0.5 µg/mL (≈ 0.923 µM). For the same molecule, the results for the minimum inhibitory concentration (MIC) in the assay with Escherichia coli, against Citrobacter freundii and with Pseudomonas aeruginosa were no more than 0.12 µg/mL, no more than 0.12 µg/mL and 16 µg/mL (≈ 29.5 µM), respectively.
With `Nc1nc(/C(=N/O)C(=O)N[C@@H]2C(=O)N3C(C(=O)O)=C(/C=C4/CN(c5ccccc5)C4=O)CS[C@H]23)cs1`, the MIC against Staphylococcus aureus [1] amounted to 0.12 µg/mL (≈ 0.228 µM); in the assay on Staphylococcus aureus [2], 2 µg/mL (≈ 3.8 µM); with Enterobacter cloacae it was 4 µg/mL (≈ 7.6 µM); against Streptococcus pneumoniae [3], 0.12 µg/mL (≈ 0.228 µM); against Streptococcus pneumoniae [4], 2 µg/mL (≈ 3.8 µM); against Enterococcus faecalis, 0.5 µg/mL (≈ 0.95 µM). Also, the MIC against Escherichia coli came out at 2 µg/mL (≈ 3.8 µM); against Citrobacter freundii, 4 µg/mL (≈ 7.6 µM); in the assay with Pseudomonas aeruginosa, 16 µg/mL (≈ 30.4 µM).
Consider `Nc1nc(/C(=N/O)C(=O)N[C@@H]2C(=O)N3C(C(=O)O)=C(/C=C4\CCN(c5ccccc5)C4=O)CS[C@H]23)cs1`, for which the minimum inhibitory concentration (MIC) worked out at 0.5 µg/mL (≈ 0.925 µM) in the assay on Staphylococcus aureus [1]; 8 µg/mL (≈ 14.8 µM) in the assay with Staphylococcus aureus [2]; 0.5 µg/mL (≈ 0.925 µM) in the assay on Enterobacter cloacae; 0.06 µg/mL (≈ 0.111 µM) against Streptococcus pneumoniae [3]; 2 µg/mL (≈ 3.7 µM) in the assay on Streptococcus pneumoniae [4]; 0.25 µg/mL (≈ 0.462 µM) with Enterococcus faecalis. Further, the results for the MIC against Escherichia coli, with Citrobacter freundii and in the assay on Pseudomonas aeruginosa were 0.25 µg/mL (≈ 0.462 µM), 0.25 µg/mL (≈ 0.462 µM) and 16 µg/mL (≈ 29.6 µM), respectively.
Consider `C=CCN1CC/C(=C\C2=C(C(=O)O)N3C(=O)[C@@H](NC(=O)/C(=N\O)c4csc(N)n4)[C@H]3SC2)C1=O`, for which the minimum inhibitory concentration (MIC) is 1 µg/mL (≈ 1.98 µM) against Staphylococcus aureus [1]; 16 µg/mL (≈ 31.7 µM) against Staphylococcus aureus [2]; 0.25 µg/mL (≈ 0.495 µM) against Enterobacter cloacae; no more than 0.06 µg/mL against Streptococcus pneumoniae [3]; 1 µg/mL (≈ 1.98 µM) against Streptococcus pneumoniae [4]; 1 µg/mL (≈ 1.98 µM) against Enterococcus faecalis. In addition, the figures for the MIC with Escherichia coli, with Citrobacter freundii and with Pseudomonas aeruginosa were no more than 0.06 µg/mL, no more than 0.06 µg/mL and 16 µg/mL (≈ 31.7 µM), respectively.
As for `Nc1nc(/C(=N/O)C(=O)N[C@@H]2C(=O)N3C(C(=O)O)=C(/C=C4\CN(c5ccccc5)C4=O)CS[C@H]23)cs1`, the MIC against Staphylococcus aureus [1] was determined as 0.5 µg/mL (≈ 0.95 µM); against Staphylococcus aureus [2], 8 µg/mL (≈ 15.2 µM); in the assay on Enterobacter cloacae, 2 µg/mL (≈ 3.8 µM); against Streptococcus pneumoniae [3], 0.5 µg/mL (≈ 0.95 µM); in the assay on Streptococcus pneumoniae [4], 4 µg/mL (≈ 7.6 µM); in the assay with Enterococcus faecalis it was 0.25 µg/mL (≈ 0.475 µM). Besides, the MIC with Escherichia coli came out at 1 µg/mL (≈ 1.9 µM); against Citrobacter freundii it was 1 µg/mL (≈ 1.9 µM); against Pseudomonas aeruginosa, 16 µg/mL (≈ 30.4 µM).
